Measured values: ChEMBL document CHEMBL1649147, “Antistaphylococcal activity of dihydrophthalazine antifolates, a family of novel antibacterial drugs” (2009)
≈ marks a conversion by molar mass, not a printed value.

Columns and labels:
[1] = tested on: Staphylococcus epidermidis; test: Antibacterial activity against coagulase-negative Staphylococcus epidermidis 225 by agar dilution method; type: functional
In short: (§1)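 MICs by agar dilution on Mueller-Hinton agar following CLSI guidelines. S. aureus ATCC 29213 and E. faecalis ATCC 29212 were run as quality controls with each set, and test-strain MICs were kept only if control MICs fell within acceptable ranges.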

Staphylococcus aureus [2] = test: Antibacterial activity against Staphylococcus aureus 145 after 10 passages in MHB without antibiotic by agar dilution method; type: functional
In short: (§2)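 After drug-selective serial passage, selected clones were passaged 10 times in antibiotic-free MHB. MICs were then redetermined, and the change is expressed as log2 dilution steps.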

[3] = tested on: Staphylococcus epidermidis; test: Antibacterial activity against coagulase-negative Staphylococcus epidermidis 057 assessed as change in MIC by agar dilution method after serial passages in the absence of antibiotic relative to control; type: functional; in short: as §2
Staphylococcus aureus [4] = test: Antibacterial activity against vancomycin-resistant Staphylococcus aureus VRS1 after 10 passages in MHB without antibiotic by agar dilution method; type: functional
In short: (§3)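 Clones from the end of drug passage were transferred 10 times in MHB without antibiotic, then retested by agar dilution. MIC change is expressed as log2 dilution steps.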

Staphylococcus aureus [5] = test: Antibacterial activity against vancomycin-resistant Staphylococcus aureus VRS1 assessed as change in MIC by agar dilution method after serial passages in the absence of antibiotic relative to control; type: functional; in short: as §3
[6] = tested on: Staphylococcus epidermidis; test: Antibacterial activity against methicillin-susceptible coagulase-negative Staphylococcus epidermidis 051 by broth macrodilution method; type: functional
[7] = tested on: Staphylococcus epidermidis; test: Antibacterial activity against methicillin-resistant coagulase-negative Staphylococcus epidermidis 074 by broth macrodilution method; type: functional
Staphylococcus aureus [8] = test: Antibacterial activity against Staphylococcus aureus 145
[9] = tested on: Staphylococcus epidermidis; test: Antibacterial activity against methicillin-susceptible coagulase-negative Staphylococcus epidermidis 057 by broth macrodilution method; type: functional
Staphylococcus aureus [10] = test: Antibacterial activity against Staphylococcus aureus ATCC 29213 assessed as change in MIC by agar odilution method after serial passages in presence of antibiotic relative to control; type: functional, ATCC29213
In short: (§4)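 Serial passage under drug. Inoculum was ~1 × 10^6 CFU/ml from overnight MHA growth, in 1 ml MHB at 35°C for 24 h. Drug ranged from 4 log2 steps above to 3 log2 steps below the MIC. […] MIC change is given as log2 steps.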

Staphylococcus aureus [11] = test: Antibacterial activity against Staphylococcus aureus 145 assessed as change in MIC by agar dilution method after serial passages in the absence of antibiotic relative to control; type: functional; in short: as §2
[12] = tested on: coagulase-negative staphylococci; test: Antibacterial activity against methicillin-susceptible coagulase-negative staphylococci by agar dilution method
[13] = tested on: Staphylococcus epidermidis; test: Antibacterial activity against coagulase-negative Staphylococcus epidermidis 345 assessed as change in MIC by agar dilution method after serial passages in presence of antibiotic relative to control; type: functional; in short: as §4
[14] = tested on: Staphylococcus epidermidis; test: Antibacterial activity against coagulase-negative Staphylococcus epidermidis 057 by agar dilution method; type: functional
In short: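 Agar dilution MIC determined on Mueller-Hinton agar following CLSI guidelines. S. aureus ATCC 29213 and Enterococcus faecalis ATCC 29212 were run as quality controls with each set, and test MICs were accepted only when the control MICs fell within acceptable ranges. Test organism was a coagulase-negative S. epidermidis strain.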

[15] = tested on: Staphylococcus epidermidis; test: Antibacterial activity against methicillin-resistant coagulase-negative Staphylococcus epidermidis 197 after 50 passages by agar dilution method; type: functional
In short: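 Daily serial passage for up to 50 days at 35°C for 24 h in 1 ml MHB. Each transfer used 10 µl from the tube nearest the MIC (1–2 dilutions below) with the same turbidity as the drug-free control. MICs were measured by agar dilution, with changes given as log2 steps.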

Staphylococcus aureus [16] = test: Antibacterial activity against methicillin-susceptible Staphylococcus aureus by agar dilution method; type: functional
In short: (§5)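 Agar dilution on Mueller-Hinton agar per CLSI guidelines. S. aureus ATCC 29213 and E. faecalis ATCC 29212 were run with each set, and test MICs were accepted only when the control strains fell within acceptable ranges.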

[17] = tested on: Staphylococcus epidermidis; test: Antibacterial activity against methicillin-resistant coagulase-negative Staphylococcus epidermidis 345 by broth macrodilution method; type: functional
[18] = tested on: coagulase-negative staphylococci; test: Antibacterial activity against Tmp-resistant coagulase-negative staphylococci by agar dilution method
Staphylococcus aureus [19] = test: Antibacterial activity against methicillin-susceptible Staphylococcus aureus 505 by broth macrodilution method; type: functional
[20] = tested on: coagulase-negative staphylococci; test: Antibacterial activity against methicillin-resistant coagulase-negative staphylococci by agar dilution method
Staphylococcus aureus [21] = test: Antibacterial activity against methicillin-resistant Staphylococcus aureus 145 by broth macrodilution method; type: functional
[22] = tested on: coagulase-negative staphylococci; test: Antibacterial activity against Tmp-susceptible coagulase-negative staphylococci by agar dilution method
[23] = tested on: Staphylococcus epidermidis; test: Antibacterial activity against methicillin-resistant coagulase-negative Staphylococcus epidermidis 225 by broth macrodilution method; type: functional
[24] = tested on: Staphylococcus epidermidis; test: Antibacterial activity against coagulase-negative Staphylococcus epidermidis 051 after 10 passages in MBH without antibiotic by agar dilution method; type: functional; in short: as §2
[25] = tested on: Staphylococcus epidermidis; test: Antibacterial activity against methicillin-resistant, Linezolid non-susceptible coagulase-negative Staphylococcus epidermidis 345 by agar dilution method; type: functional
[26] = tested on: Staphylococcus epidermidis; test: Antibacterial activity against coagulase-negative Staphylococcus epidermidis 057 after 10 passages in MBH without antibiotic by agar dilution method; type: functional; in short: as §2
[27] = tested on: Staphylococcus epidermidis; test: Antibacterial activity against coagulase-negative Staphylococcus epidermidis 225 assessed as change in MIC by agar dilution method after serial passages in presence of antibiotic relative to control; type: functional; in short: as §4
Staphylococcus aureus [28] = test: Antibacterial activity against methicillin-susceptible, vancomycin-intermediate Staphylococcus aureus 505 by broth macrodilution method; type: functional
Staphylococcus aureus [29] = test: Antibacterial activity against methicillin-susceptible, vancomycin-intermediate Staphylococcus aureus 505 after 50 passages by agar dilution method; type: functional
In short: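 Daily serial passage for up to 50 days at 35°C for 24 h in 1 ml MHB. […] Each transfer used 10 µl from the tube nearest the MIC (1–2 dilutions below) with the same turbidity as the drug-free control. […] MICs were measured by agar dilution, with changes given as log2 steps.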

Staphylococcus aureus [30] = test: Antibacterial activity against methicillin-resistant Staphylococcus aureus 507 by broth macrodilution method; type: functional
Staphylococcus aureus [31] = test: Antibacterial activity against Staphylococcus aureus 145 assessed as change in MIC by agar dilution method after serial passages in presence of antibiotic relative to control; type: functional; in short: as §4
[32] = tested on: Staphylococcus epidermidis; test: Antibacterial activity against methicillin-resistant, vancomycin-intermediate coagulase-negative Staphylococcus epidermidis 225 by agar dilution method; type: functional; in short: as §5
[33] = tested on: Staphylococcus epidermidis; test: Antibacterial activity against coagulase-negative Staphylococcus epidermidis 051 by agar dilution method; type: functional; in short: as §1
[34] = tested on: Staphylococcus epidermidis; test: Antibacterial activity against coagulase-negative Staphylococcus epidermidis 197 assessed as change in MIC by agar dilution method after serial passages in presence of antibiotic relative to control; type: functional; in short: as §4
Staphylococcus aureus [35] = test: Antibacterial activity against methicillin-resistant Staphylococcus aureus ATCC 43300 by broth macrodilution method; type: functional; conditions: ATCC43300
[36] = tested on: Staphylococcus epidermidis; test: Antibacterial activity against coagulase-negative Staphylococcus epidermidis 225 assessed as change in MIC by agar dilution method after serial passages in the absence of antibiotic relative to control; type: functional; in short: as §2

SMILES	MIC [1] [µg/mL]	MIC (Staphylococcus aureus [2]) [µg/mL]	fold change (FC) [3]	MIC (Staphylococcus aureus [4]) [µg/mL]	fold change (FC) (Staphylococcus aureus [5])	MIC [6] [µg/mL]	MIC [7] [µg/mL]	MIC (Staphylococcus aureus [8]) [µg/mL]	MIC [9] [µg/mL]	fold change (FC) (Staphylococcus aureus [10])	fold change (FC) (Staphylococcus aureus [11])	MIC90 [12] [µg/mL]	fold change (FC) [13]	MIC [14] [µg/mL]	MIC [15] [µg/mL]	MIC50 (Staphylococcus aureus [16]) [µg/mL]	MIC90 (Staphylococcus aureus [16]) [µg/mL]	MIC [17] [µg/mL]	MIC50 [18] [µg/mL]	MIC90 [18] [µg/mL]	further results
COc1cc(Cc2cnc(N)nc2N)cc(/C=C/C(=O)N2N=Cc3ccccc3C2c2cnc(N(C)C)nc2)c1OC (stereo not given)	0.25 (≈ 0.442 µM)	> 128	-1	> 128	0	0.125 (≈ 0.221 µM)	0.06 (≈ 0.106 µM)	0.25 (≈ 0.442 µM)	4 (≈ 7.07 µM)	3	0	0.03 (≈ 0.053 µM)	12	8 (≈ 14.1 µM)	0.125 (≈ 0.221 µM)	0.03 (≈ 0.053 µM)	0.25 (≈ 0.442 µM)	0.06 (≈ 0.106 µM)	0.125 (≈ 0.221 µM)	0.5 (≈ 0.884 µM)	MIC (Staphylococcus aureus [19]): 0.125 µg/mL (≈ 0.221 µM); MIC50 [20]: 0.06 µg/mL (≈ 0.106 µM); MIC90 [20]: 0.5 µg/mL (≈ 0.884 µM); MIC (Staphylococcus aureus [21]): 0.25 µg/mL (≈ 0.442 µM); MIC50 [22]: 0.016 µg/mL (≈ 0.0283 µM); MIC90 [22]: 0.03 µg/mL (≈ 0.053 µM); MIC [23]: 0.125 µg/mL (≈ 0.221 µM); MIC [24]: 4 µg/mL (≈ 7.07 µM); MIC [25]: 0.06 µg/mL (≈ 0.106 µM); MIC [26]: 128 µg/mL (≈ 226 µM); fold change (FC) [27]: 10; MIC (Staphylococcus aureus [28]): 0.03 µg/mL (≈ 0.053 µM); MIC (Staphylococcus aureus [29]): 8 µg/mL (≈ 14.1 µM); MIC (Staphylococcus aureus [30]): 0.125 µg/mL (≈ 0.221 µM); fold change (FC) (Staphylococcus aureus [31]): 10; MIC [32]: 0.25 µg/mL (≈ 0.442 µM); MIC [33]: 0.125 µg/mL (≈ 0.221 µM); fold change (FC) [34]: 1; MIC (Staphylococcus aureus [35]): 0.03 µg/mL (≈ 0.053 µM); fold change (FC) [36]: -7
COc1cc(Cc2cnc(N)nc2N)cc(/C=C/C(=O)N2N=Cc3ccccc3C2c2cnc(N3CCOCC3)nc2)c1OC (stereo not given)	0.25 (≈ 0.411 µM)	128 (≈ 211 µM)	-1	> 128	0	0.25 (≈ 0.411 µM)	0.25 (≈ 0.411 µM)	0.25 (≈ 0.411 µM)	4 (≈ 6.58 µM)	4	0	0.06 (≈ 0.0987 µM)	6	8 (≈ 13.2 µM)	1 (≈ 1.65 µM)	0.03 (≈ 0.0494 µM)	0.25 (≈ 0.411 µM)	0.125 (≈ 0.206 µM)	0.125 (≈ 0.206 µM)	1 (≈ 1.65 µM)	MIC (Staphylococcus aureus [19]): 0.03 µg/mL (≈ 0.0494 µM); MIC50 [20]: 0.06 µg/mL (≈ 0.0987 µM); MIC90 [20]: 0.5 µg/mL (≈ 0.823 µM); MIC (Staphylococcus aureus [21]): 0.25 µg/mL (≈ 0.411 µM); MIC50 [22]: 0.03 µg/mL (≈ 0.0494 µM); MIC90 [22]: 0.06 µg/mL (≈ 0.0987 µM); MIC [23]: 0.25 µg/mL (≈ 0.411 µM); MIC [24]: 1 µg/mL (≈ 1.65 µM); MIC [25]: 0.06 µg/mL (≈ 0.0987 µM); MIC [26]: 128 µg/mL (≈ 211 µM); fold change (FC) [27]: 10; MIC (Staphylococcus aureus [28]): 0.03 µg/mL (≈ 0.0494 µM); MIC (Staphylococcus aureus [29]): 2 µg/mL (≈ 3.29 µM); MIC (Staphylococcus aureus [30]): 0.25 µg/mL (≈ 0.411 µM); fold change (FC) (Staphylococcus aureus [31]): 9; MIC [32]: 0.25 µg/mL (≈ 0.411 µM); MIC [33]: 0.5 µg/mL (≈ 0.823 µM); fold change (FC) [34]: 4; MIC (Staphylococcus aureus [35]): 0.03 µg/mL (≈ 0.0494 µM); fold change (FC) [36]: -7
